Data from ChEMBL document CHEMBL2346548, “Design, synthesis, and structure-activity relationship studies of tryptanthrins as antitubercular agents” (J Nat Prod, 2013).
In brackets after ≈: the same amount, converted by molar mass.

How the values were obtained:
[1] = tested on: Mycobacterium tuberculosis; test: Antitubercular activity against Mycobacterium tuberculosis H37Rv incubated at 37 degC for 14 days in presence of 40% human serum by microplate alamar blue assay; type: functional; details: 336 h
Procedure, shortened: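 This is the MABA run in 7H9 broth containing 40% human serum. Compounds were 2-fold serially diluted, and wells were inoculated with H37Rv at 2 × 10⁵ CFU/mL. Incubation was at 37 °C for 14 days, then Alamar Blue was added. MIC was the lowest concentration preventing the blue-to-pink colour change.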

[2] = Metabolic stability in human liver microsomes assessed as parent compound remaining at 1 uM incubated for 1 hr by HPLC-MS/MS method; type: ADME, Microsome; details: read-out: Stability
Procedure, shortened: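 Pooled mixed-gender human liver microsomes (0.3 mg/mL protein), 1 μM compound with NADP-regenerating system in phosphate buffer pH 7.4, 1 h at 37 °C; parent measured at start and end by HPLC-MS/MS; duplicate means.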

CYP3A4 = CYP3A4 (Homo sapiens, UniProt P08684); test: Inhibition of human recombinant CYP3A4 at 10 uM incubated for 30 mins at 37 degC using 7-benzyloxy-4-(trifluoromethyl)coumarin substrate; type: ADME; details: recombinant CYP3A4, probe 7-benzyloxy-4-(trifluoromethyl)coumarin
Chain of CYP3A4 (P08684 whole entry): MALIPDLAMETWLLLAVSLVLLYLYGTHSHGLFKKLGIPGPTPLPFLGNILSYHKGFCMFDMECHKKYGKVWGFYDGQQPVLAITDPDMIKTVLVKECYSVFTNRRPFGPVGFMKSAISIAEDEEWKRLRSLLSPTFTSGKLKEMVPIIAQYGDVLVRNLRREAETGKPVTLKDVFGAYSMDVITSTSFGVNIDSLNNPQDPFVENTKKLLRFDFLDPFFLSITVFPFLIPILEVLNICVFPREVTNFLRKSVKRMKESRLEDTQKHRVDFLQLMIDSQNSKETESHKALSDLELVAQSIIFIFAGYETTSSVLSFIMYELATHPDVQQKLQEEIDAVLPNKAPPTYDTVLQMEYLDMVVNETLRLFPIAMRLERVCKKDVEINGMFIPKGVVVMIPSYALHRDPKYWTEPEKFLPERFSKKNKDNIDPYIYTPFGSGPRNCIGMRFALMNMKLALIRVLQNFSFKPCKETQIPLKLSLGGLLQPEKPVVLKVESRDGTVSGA

[3] = Permeability across basolateral to apical side in human Caco2 cells incubated for 1 hr at 37 degC by HPLC-MS/MS method; type: ADME, cell-based; details: Caco-2
[4] = Solubility in simulated intestinal fluid at pH 7.6 by HPLC method; type: physicochemical
Procedure, shortened: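 Simulated intestinal fluid medium; each analogue 200 μM final in 2% DMSO, shaken 24 h at room temperature, then HPLC with photodiode array read at 230 nm; duplicate, means given.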

Vero = test: Cytotoxicity against african green monkey Vero cells; type: cell-based, Chlorocebus sabaeus; details: Chlorocebus sabaeus, Vero; read-out: IC50
[5] = tested on: Mycobacterium tuberculosis; test: Antitubercular activity against Mycobacterium tuberculosis H37Rv incubated at 37 degC for 7 days by microplate alamar blue assay; type: functional; details: for MIC: Mycobacterium tuberculosis, H37Rv, 168 h
Procedure, shortened: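 Mtb H37Rv was grown in 7H9 broth with glycerol, Casitone, 10% OADC and 0.05% Tween 80 to OD600 0.4. Compounds were 2-fold serially diluted from DMSO stocks in 7H9, and wells were inoculated at 2 × 10⁵ CFU/mL. After 7 days at 37 °C, Alamar Blue was added and read after a further 24 h. MIC was the lowest concentration preventing the blue-to-pink change.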

[6] = Permeability across apical to basolateral side in human Caco2 cells incubated for 1 hr at 37 degC by HPLC-MS/MS method; type: ADME, cell-based; details: Caco-2
Procedure, shortened: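 TC7 (Caco-2 subclone) monolayer; 10 μM compound in 1% DMSO in HBSS-MES pH 6.5 on apical donor side, basolateral receiver pH 7.4; shaken 1 h at 37 °C; receiver sampled, HPLC-MS/MS; duplicate means.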

CYP2C9 = CYP2C9 (Homo sapiens, UniProt P11712); test: Inhibition of human recombinant CYP2C9 at 10 uM incubated for 80 mins at 37 degC using 7-methoxy-4-trifluoromethylcoumarin substrate; type: ADME; details: recombinant CYP2C9, probe 7-methoxy-4-trifluoromethylcoumarin
Chain of CYP2C9 (P11712 whole entry): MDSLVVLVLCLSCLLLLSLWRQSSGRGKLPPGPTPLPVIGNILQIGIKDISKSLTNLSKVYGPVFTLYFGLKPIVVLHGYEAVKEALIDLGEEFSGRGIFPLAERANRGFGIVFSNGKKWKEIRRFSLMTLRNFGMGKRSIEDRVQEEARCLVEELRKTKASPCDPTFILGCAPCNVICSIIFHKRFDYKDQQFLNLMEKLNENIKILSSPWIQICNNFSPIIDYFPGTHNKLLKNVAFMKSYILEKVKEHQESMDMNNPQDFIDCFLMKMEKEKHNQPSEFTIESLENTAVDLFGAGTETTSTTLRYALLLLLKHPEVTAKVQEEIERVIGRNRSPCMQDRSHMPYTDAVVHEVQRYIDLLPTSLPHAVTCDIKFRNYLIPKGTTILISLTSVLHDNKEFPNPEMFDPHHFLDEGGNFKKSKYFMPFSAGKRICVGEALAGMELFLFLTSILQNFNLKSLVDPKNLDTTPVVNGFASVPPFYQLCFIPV

CYP2C19 = CYP2C19 (Homo sapiens, UniProt P33261); test: Inhibition of human recombinant CYP2C19 at 10 uM incubated for 60 mins at 37 degC using 3-cyano-7-ethoxycoumarin substrate; type: ADME; details: recombinant CYP2C19, probe 3-cyano-7-ethoxycoumarin
Chain of CYP2C19 (P33261 whole entry): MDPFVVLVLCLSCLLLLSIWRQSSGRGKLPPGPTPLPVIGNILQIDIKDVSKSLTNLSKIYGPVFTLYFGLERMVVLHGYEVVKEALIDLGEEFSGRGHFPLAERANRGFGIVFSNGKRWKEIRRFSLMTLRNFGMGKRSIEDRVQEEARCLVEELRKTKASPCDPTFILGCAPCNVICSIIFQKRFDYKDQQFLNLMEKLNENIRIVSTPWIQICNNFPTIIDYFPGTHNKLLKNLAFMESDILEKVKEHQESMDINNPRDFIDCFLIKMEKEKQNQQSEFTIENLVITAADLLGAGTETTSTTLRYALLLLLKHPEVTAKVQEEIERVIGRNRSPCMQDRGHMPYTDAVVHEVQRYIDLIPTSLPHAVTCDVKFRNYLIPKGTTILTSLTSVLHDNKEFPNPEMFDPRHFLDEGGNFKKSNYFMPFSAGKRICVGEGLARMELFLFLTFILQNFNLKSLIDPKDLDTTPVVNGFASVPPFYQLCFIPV

[7] = Protein binding in human plasma at 10 uM incubated for 8 hrs at 37 degC by equilibrium dialysis method; type: ADME, cell-free; details: read-out: PPB (converted)
Procedure, shortened: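 Equilibrium dialysis: 10 μM compound in 1% DMSO in human plasma vs 0.05 M phosphate buffer pH 7.5 across 12–14 K cutoff membrane, at least 8 h at 37 °C; HPLC-photodiode detection at 230 nm; duplicate means.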

[8] = Solubility in simulated gastric fluid at pH 1.5 by HPLC method; type: physicochemical
Procedure, shortened: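 Compound at 200 μM final in 2% DMSO in simulated gastric fluid, shaken 24 h at room temperature; HPLC-photodiode array detection at 230 nm; duplicate means.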

[9] = tested on: Mycobacterium tuberculosis; test: Antitubercular activity against non-replicating Mycobacterium tuberculosis H37Rv incubated for 10 days by LORA method; type: functional; details: 240 h
Procedure, shortened: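 H37Rv carrying pFCA-luxAB was adapted to low oxygen by gradual self-depletion in a sealed, slowly stirred flask. It was then exposed to compounds for 10 days under anaerobic conditions. Cultures recovered for 28 h in ambient oxygen before n-decanal substrate was added and luminescence read. MIC was the lowest concentration giving a 90% reduction in luminescence versus untreated controls.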

[10] = Distribution coefficient, log D of the compound between n-octanol and PBS buffer at pH 7.4 incubated for 1 hr by shake flask method; type: physicochemical
Procedure, shortened: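 Partition between n-octanol and PBS pH 7.4 after 1 h shaking at room temperature; phases analysed by HPLC with photodiode detection; logD = log10 of organic/aqueous amount.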

[11] = Efflux ratio in human Caco2 cells incubated for 1 hr at 37 degC by HPLC-MS/MS method; type: ADME, cell-based; details: Caco-2
[12] = Aqueous solubility in PBS buffer at pH 7.4 by HPLC method; type: physicochemical
Procedure, shortened: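 Compound at 200 μM final in 2% DMSO in PBS pH 7.4, shaken 24 h at room temperature; quantified by HPLC with photodiode array detection at 230 nm; duplicate, mean reported.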

[13] = Half life in male rat at 56 mg/kg, po; type: ADME, organism-based; design: dose 56 mg/kg, route oral; details: in vivo
[14] = Half life in female rat at 56 mg/kg, po; type: ADME, organism-based; design: dose 56 mg/kg, route oral; details: in vivo
[15] = PBS buffer, read-out: solubility

SMILES	MIC [1] [µg/mL]	remaining at 1 h, 1 µM [2] [%]	inhibition at 0.5 h, 10 µM (CYP3A4) [%]	Papp B→A at 1 h [3] [×10⁻⁶ cm/s]	solubility [4] [µM]	IC50 (Vero) [µg/mL]	MBC90 [5] [µg/mL]	MIC [5] [µg/mL]	Papp A→B at 1 h [6] [×10⁻⁶ cm/s]	inhibition at 80 min, 10 µM (CYP2C9) [%]	inhibition at 1 h, 10 µM (CYP2C19) [%]	fraction unbound at 8 h, 10 µM [7]	solubility [8] [µM]	MIC90 [9] [µg/mL]	logD at 1 h [10]	efflux ratio at 1 h [11]	solubility [12, 15] [µM]	half-life [13] [h]	half-life [14] [h]	solubility ([12]; buffer) [µM]
O=C1c2ccc(Cl)cc2-n2c1nc1ccccc1c2=O	0.5	27	7	0.1	20.3 (≈ 5.74 µg/mL)	> 50	0.5 (≈ 1.77 µM)	0.25 (≈ 0.884 µM)	0.4	25	4	0.01	71.9 (≈ 20.3 µg/mL)	> 50	2.45					
O=C1c2cc(OC(F)(F)F)ccc2-n2c1nc1ccccc1c2=O	0.5	59		5.8	31.3 (≈ 10.4 µg/mL)	> 50		0.125 (≈ 0.376 µM)	22				1.5 (≈ 0.498 µg/mL)	> 50		> 1	1 (≈ 0.332 µg/mL)			
O=C1c2cc(C(=O)N3CCOCC3)ccc2-n2c1nc1ccccc1c2=O	32					> 10		8 (≈ 22.1 µM)						> 10						
O=C1C2=Nc3ccncc3CN2c2ccccc21						> 20		16 (≈ 68 µM)						> 20						
O=C1c2ccccc2-n2c1nc1ccccc1c2=O [TRYPTANTHRIN]	1	15	12	22.5	12.9 (≈ 3.2 µg/mL)	> 8	1 (≈ 4.03 µM)	1 (≈ 4.03 µM)	60.1	25	9	0.041	11.7 (≈ 2.9 µg/mL)		2.29	> 1		5.6	4.35	5.4 (≈ 1.34 µg/mL)
O=C1c2cc(OC(F)(F)F)ccc2-n2c1nc1cnccc1c2=O	0.25					5.4 (≈ 16.2 µM)		0.125 (≈ 0.375 µM)						1.5 (≈ 4.5 µM)						
O=C1c2cc(Br)ccc2-n2c1nc1ccccc1c2=O	0.5	59		7.6	92.9 (≈ 30.4 µg/mL)	35 (≈ 107 µM)		0.125 (≈ 0.382 µM)	23.8				2.3 (≈ 0.752 µg/mL)	> 50		> 1	2.6 (≈ 0.851 µg/mL)			
O=C1c2ccccc2-n2c1nc1ncccc1c2=O	8					24 (≈ 96.3 µM)		4 (≈ 16 µM)						23 (≈ 92.3 µM)						
O=C1c2cc(Cl)ccc2-n2c1nc1ncccc1c2=O	0.125	96	62	44	18.9 (≈ 5.36 µg/mL)	5.4 (≈ 19 µM)	0.25 (≈ 0.881 µM)	0.125 (≈ 0.441 µM)	73.8	54	67	0.051	6 (≈ 1.7 µg/mL)	1.4 (≈ 4.94 µM)	1.77	> 1	8 (≈ 2.27 µg/mL)			
O=C1c2cc(Cl)ccc2-n2c1nc1ccc(F)cc1c2=O	0.312	63		2.1	29.8 (≈ 8.96 µg/mL)	23.5 (≈ 78.2 µM)		0.156 (≈ 0.519 µM)	2.2					> 50						
O=C1c2cc(Cl)ccc2-n2c1nc1cc(F)ccc1c2=O	0.5	91		12.7	10.3 (≈ 3.1 µg/mL)	> 50	0.25 (≈ 0.831 µM)	0.5 (≈ 1.66 µM)	28.5				2.5 (≈ 0.752 µg/mL)	> 50		> 1	1.1 (≈ 0.331 µg/mL)			
O=C1C2=Nc3ccncc3CN2c2ccc(OC(F)(F)F)cc21						5.2 (≈ 16.3 µM)		2 (≈ 6.26 µM)						9 (≈ 28.2 µM)						
